“Also recorded” adds a separate entry of the source.
Legend:
[1] = system: patients with advanced, refractory solid tumours; assay: Phase I dose escalation: toxicity; format: in vivo, human; details: treatment-related
Procedure, shortened: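 Oral dosing was once daily in 28-day cycles, escalating by an accelerated design from 0.2 mg/day. Toxicity was graded by NCI CTC v3.0. During cycle 1, patients had weekly examination, blood pressure, full blood count, biochemistry and urinalysis, plus ECGs on days 1 and 8. DLT covered drug-related toxicity in cycle 1: grade ⩾3 toxicity, repeated grade 2 toxicity needing dose reduction, or <75% of planned dose given. The MTD was the highest dose with ≤1/6 patients having a DLT, and 12 more patients were treated at the MTD.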

[2] = system: patients with advanced, refractory solid tumours; assay: Anti-tumour efficacy by Response Evaluation Criteria in Solid Tumours; format: in vivo, human
Procedure, shortened: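 Patients took oral drug once daily on an empty stomach after an overnight fast, with only clear fluids within 2 h of dosing. Dosing was continuous in 28-day cycles until progressive disease or unacceptable toxicity. Tumour response was assessed by RECIST measurements, with CT imaging.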

[3] = system: patients with advanced radioiodine-refractory differentiated thyroid cancer; details: preliminary results, phase II; ref Sherman et al, 2011; cited from earlier work
[4] = Plasma pharmacokinetics of E7080; format: in vivo, human
Procedure, shortened: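 Patients took oral drug once daily after an overnight fast. Blood and urine were sampled after a single dose and after multiple dosing. Drug concentrations were measured by LC-MS/MS. tmax, Cmax, AUC0-24, AUC0-∞, AUC0-τ, t½, CL/F and V/F were calculated. Terminal-phase parameters were omitted where too few terminal data points were available.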

[5] = 0.2–6.4 mg per day, 21 patients

SMILES: COc1cc2nccc(Oc3ccc(NC(=O)NC4CC4)c(Cl)c3)c2cc1C(N)=O [E7080]
- Proteinuria Grade 3, n patients ([1]; 0.2–6.4 mg (n=21)): 0
- Stomatitis (all grades), % of patients ([1]; 0.2–6.4 mg (n=21)): 5%
- Stomatitis (all grades), n patients ([1]; 0.2–6.4 mg (n=21)): 1
- Vomiting (all grades), n patients ([1]; 0.2–6.4 mg (n=21)): 7
- Abdominal pain (all grades), % of patients ([1]; 12–20 mg (n=30)): 7%
- Abdominal pain (all grades), n patients ([1]; 12–20 mg (n=30)): 2
- Anorexia (all grades), % of patients ([1]; 12–20 mg (n=30)): 17%
- Anorexia (all grades), n patients ([1]; 12–20 mg (n=30)): 5
- Constipation (all grades), % of patients ([1]; 12–20 mg (n=30)): 10%
- Constipation (all grades), n patients ([1]; 12–20 mg (n=30)): 3
- Diarrhoea (all grades), n patients ([1]; 12–20 mg (n=30)): 8
- Dry skin (all grades), % of patients ([1]; 12–20 mg (n=30)): 10%
- Dry skin (all grades), n patients ([1]; 12–20 mg (n=30)): 3
- Dysphonia (all grades), % of patients ([1]; 12–20 mg (n=30)): 13%
- Dysphonia (all grades), n patients ([1]; 12–20 mg (n=30)): 4
- Fatigue (all grades), % of patients ([1]; 12–20 mg (n=30)): 23%
- Fatigue (all grades), n patients ([1]; 12–20 mg (n=30)): 7
- Headache (all grades), % of patients ([1]; 12–20 mg (n=30)): 7%
- Headache (all grades), n patients ([1]; 12–20 mg (n=30)): 2
- Hypertension (all grades), % of patients ([1]; 12–20 mg (n=30)): 40%
- Hypertension (all grades), n patients ([1]; 12–20 mg (n=30)): 12
- Hypertension Grade 1, % of patients ([1]; 12–20 mg (n=30)): 7%
- Hypertension Grade 1, n patients ([1]; 12–20 mg (n=30)): 2
- Hypertension Grade 2, % of patients ([1]; 12–20 mg (n=30)): 23%
- Hypertension Grade 2, n patients ([1]; 12–20 mg (n=30)): 7
- Hypertension Grade 3, % of patients ([1]; 12–20 mg (n=30)): 10%
- Hypertension Grade 3, n patients ([1]; 12–20 mg (n=30)): 3
- Lethargy (all grades), % of patients ([1]; 12–20 mg (n=30)): 17%
- Lethargy (all grades), n patients ([1]; 12–20 mg (n=30)): 5
- Nausea (all grades), % of patients ([1]; 12–20 mg (n=30)): 17%
- Nausea (all grades), n patients ([1]; 12–20 mg (n=30)): 5
- Proteinuria (all grades), n patients ([1]; 12–20 mg (n=30)): 8
- Proteinuria Grade 1, % of patients ([1]; 12–20 mg (n=30)): 0%
- Proteinuria Grade 1, n patients ([1]; 12–20 mg (n=30)): 0
- Proteinuria Grade 2, % of patients ([1]; 12–20 mg (n=30)): 20%
- Proteinuria Grade 3, % of patients ([1]; 12–20 mg (n=30)): 7%
- Proteinuria Grade 3, n patients ([1]; 12–20 mg (n=30)): 2
- Stomatitis (all grades), % of patients ([1]; 12–20 mg (n=30)): 20%
- Vomiting (all grades), % of patients ([1]; 12–20 mg (n=30)): 10%
- Vomiting (all grades), n patients ([1]; 12–20 mg (n=30)): 3
- Abdominal pain (all grades), % of patients ([1]; Total (n=82)): 11%
- Abdominal pain (all grades), n patients ([1]; Total (n=82)): 9
- Anorexia (all grades), % of patients ([1]; Total (n=82)): 17%
- Anorexia (all grades), n patients ([1]; Total (n=82)): 14
- Constipation (all grades), % of patients ([1]; Total (n=82)): 17%
- Constipation (all grades), n patients ([1]; Total (n=82)): 14
- Diarrhoea (all grades), n patients ([1]; Total (n=82)): 28
- Dry skin (all grades), % of patients ([1]; Total (n=82)): 20%
- Dry skin (all grades), n patients ([1]; Total (n=82)): 16
- Dysphonia (all grades), % of patients ([1]; Total (n=82)): 22%
- Dysphonia (all grades), n patients ([1]; Total (n=82)): 18
- Fatigue (all grades), % of patients ([1]; Total (n=82)): 18%
- Fatigue (all grades), n patients ([1]; Total (n=82)): 15
- Headache (all grades), % of patients ([1]; Total (n=82)): 13%
- Headache (all grades), n patients ([1]; Total (n=82)): 11
- Hypertension (all grades), % of patients ([1]; Total (n=82)): 40%
- Hypertension Grade 1, % of patients ([1]; Total (n=82)): 7%
- Hypertension Grade 2, % of patients ([1]; Total (n=82)): 22%
- Hypertension Grade 2, n patients ([1]; Total (n=82)): 18
- Hypertension Grade 3, % of patients ([1]; Total (n=82)): 11%
- Lethargy (all grades), % of patients ([1]; Total (n=82)): 23%
- Nausea (all grades), % of patients ([1]; Total (n=82)): 37%
- Proteinuria (all grades), % of patients ([1]; Total (n=82)): 26%
- Proteinuria (all grades), n patients ([1]; Total (n=82)): 21
- Proteinuria Grade 1, % of patients ([1]; Total (n=82)): 0%
- Proteinuria Grade 1, n patients ([1]; Total (n=82)): 0
- Proteinuria Grade 2, % of patients ([1]; Total (n=82)): 18%
- Proteinuria Grade 2, n patients ([1]; Total (n=82)): 15
- Proteinuria Grade 3, % of patients ([1]; Total (n=82)): 7%
- Stomatitis (all grades), % of patients ([1]; Total (n=82)): 32%
- Stomatitis (all grades), n patients ([1]; Total (n=82)): 26
- Vomiting (all grades), % of patients ([1]; Total (n=82)): 23%
- Best response: Not evaluated, % ([2]; 25 mg per day, 24 patients): 0 (0) %
- Best response: Partial response, % ([2]; 25 mg per day, 24 patients): 13%
- Best response: Progressive disease, % ([2]; 25 mg per day, 24 patients): 8%
- Best response: Stable disease, % ([2]; 25 mg per day, 24 patients): 67%
- Best response: Not evaluated, % ([2]; 32 mg per day, 7 patients): 0 (0) %
- Best response: Partial response, % ([2]; 32 mg per day, 7 patients): 29%
- Best response: Progressive disease, % ([2]; 32 mg per day, 7 patients): 0 (0) %
- Best response: Stable disease, % ([2]; 32 mg per day, 7 patients): 43%
- Best response: Not evaluated, % [2, 5]: 5%
- Best response: Partial response, % [2, 5]: 0 (0) %
- Best response: Progressive disease, % [2, 5]: 24%
- Best response: Stable disease, % [2, 5]: 19%
- Best response: Not evaluated, % ([2]; 12–20 mg per day, 30 patients): 3%
- Best response: Partial response, % ([2]; 12–20 mg per day, 30 patients): 7%
- Best response: Progressive disease, % ([2]; 12–20 mg per day, 30 patients): 23%
- Best response: Stable disease, % ([2]; 12–20 mg per day, 30 patients): 50%
- Best response: Not evaluated, % ([2]; Total, 82 patients): 2 (2) %
- Best response: Partial response, % ([2]; Total, 82 patients): 9%
- Best response: Progressive disease, % ([2]; Total, 82 patients): 17%
- Best response: Stable disease, % ([2]; Total, 82 patients): 46%
- Clinical benefit (PR rate plus SD rate), % of patients ([2]; all doses): 55%
- Clinical benefit (PR rate plus SD rate), n patients ([2]; all doses): 45
- Patients with renal cancer with PR ([2]; of nine patients with renal cancer): Four
- Decrease in the sum of the longest tumour diameters ([2]; one patient with melanoma (largest decrease)): approximately 85%
- Overall reduction in tumour size (CT) ([2]; one patient with melanoma, after 32 weeks' treatment): 77%
- Overall reduction in tumour size (CT) ([2]; one patient with renal cancer, after 24 weeks' treatment): 51%
- Median progression-free survival (95% CI) ([2]; patients with melanoma, n=14): 217 days
- Median progression-free survival (95% CI) ([2]; patients with renal cancer, all dose cohorts, n=9): 477 days
- Objective response rate [3]: 59%
- Dose dependence of exposure and Cmax ([4]; 0.2 to 32 mg): dose-linear kinetics; also recorded: increased linearly with increasing dose
- Accumulation after multiple dosing ([4]; after 4 weeks' administration, once daily): no drug accumulation
- Time to maximum concentrations ([4]; after a single dose): ≤ 3 h

Source: paper PMC3349182 (British Journal of Cancer, 2012)
